# Assay outcomes: PubChem BioAssay, several laboratories
# SR-BI HDL uptake = inhibitors of SR-BI mediated HDL lipid uptake, primary screen, ldlA[mSR-BI] cells, fluorescence, single point | Scavenger receptor class B member 1 (Mus musculus), Q61009 | ldlA[mSR-BI] CHO cells, DiI-HDL uptake fluorescence, 3 h | inhibition, % at 12.5 µM | hit rate 0.96% among 320,000 | AID 488896, 2010;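 active = mean replicate inhibition of at least 70% and a set share of replicates each scoring 70 or more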;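 note: 0% = median of neutral control wells and 100% = median of positive control wells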
# SR-BI uptake up = activators of SR-BI mediated DiI-HDL uptake, primary screen, ldlA[mSR-BI] CHO cells, DiI fluorescence. 3 h; 100 = double the neutral-control signal. activation, % at 12.5 µM. hit rate 0.096% among 320,000;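 active = mean replicate activation of at least 60% and every replicate at or above 60%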;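 note: 0% = median plate neutral-control signal and 100% = twice that signal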
#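 Material: SR-BI-overexpressing, LDLR-lacking CHO cells | Dosing: Single compound concentration, delivered by pin transfer | Probe or stimulus: Labelled HDL, 10 µg/mL | Signal: Bottom-read cell fluorescence after medium removal, ex 550/em 595 nm | Schedule: 3 h, 37 °C | Evaluation: HDL uptake via cellular fluorescence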
# ABCB6 inh MLPCN = ABCB6 transporter inhibitors, primary screen, K562-ABCB6 cells, flow cytometry, MLPCN library. fluorescence ratio to DMSO, % at 10 µM. K562-ABCB6 porphyrin accumulation, 1 h; stronger effect = lower value. hit rate 0.19% among 360,000;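 active = fluorescence ratio to DMSO below 75%, the collection mean minus 3 SD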;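 note: signal is porphyrin accumulated inside mitochondria; 100% equals median channel fluorescence of DMSO control wells; lower ratio means ABCB6 inhibition with less porphyrin fluorescence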
# AHR act = AHR activators, primary screen, cell-based, luminescence, luciferase reporter, human; activation, % at 5 µM; AID 2796, 2010; AHR-responsive luciferase reporter cells; hit rate 2.5% among 320,000; in the data active = activation above about 47%;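 note: 0% = vehicle wells and 100% = reference agonist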
# GAA850 FXN act = FXN promoter activators, primary screen, cell-based, luciferase luminescence, HEK293 lucGAA850. HEK293 lucGAA850 FXN promoter luciferase reporter, 24 h; percent of 10 µM SAHA response. activation, % at 6 µM. hit rate 0.56% among 360,000;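 active = activation above the average of all compounds screened plus 3 SD, cutoff fixed separately per campaign, cut at about 7.5% in these data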;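 note: 0% = DMSO wells and 100% = 10 µM SAHA wells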
# HIF act = HIF pathway transcriptional activators, primary screen, cell-based, U2OS HRE-luciferase, luminescence; AID 1910, 2009; activation, % at 7.5 µM (by protocol); U2OS HRE-luciferase reporter; normalized: DMSO 0%, desferrioxamine 100%; hit rate 0.32% among 300,000;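 active = mean activation of at least 10% of the iron chelator positive control signal, with at least half of replicates also reaching 10%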
# AHR act cf = AHR activators, confirmation, cell-based, luminescence, luciferase reporter, human; shares compounds with AHR act; activation, % at 9 µM; hit rate 87% among 2,300; AID 2845, 2010; human cells, AHR-responsive luciferase reporter; in the data active = activation above about 49%;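 note: HepG2 hepatoma cells carrying a DRE-driven firefly luciferase reporter; 0% = vehicle wells and 100% = reference agonist wells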
# PXR counter = human PXR activators, counter-screen for AHR activator project, cell-based, luciferase luminescence; shares compounds with AHR act; cell-based PXR reporter; activation, % at 11.6 µM; hit rate 88% among 2,300; AID 434939, 2010; in the data active = activation above about 11%;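 note: human hepatoma DPX-2 cells expressing full-length human PXR; 0% = DMSO and 100% = reference agonist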
# Target sequence (O75469 whole entry, looked up): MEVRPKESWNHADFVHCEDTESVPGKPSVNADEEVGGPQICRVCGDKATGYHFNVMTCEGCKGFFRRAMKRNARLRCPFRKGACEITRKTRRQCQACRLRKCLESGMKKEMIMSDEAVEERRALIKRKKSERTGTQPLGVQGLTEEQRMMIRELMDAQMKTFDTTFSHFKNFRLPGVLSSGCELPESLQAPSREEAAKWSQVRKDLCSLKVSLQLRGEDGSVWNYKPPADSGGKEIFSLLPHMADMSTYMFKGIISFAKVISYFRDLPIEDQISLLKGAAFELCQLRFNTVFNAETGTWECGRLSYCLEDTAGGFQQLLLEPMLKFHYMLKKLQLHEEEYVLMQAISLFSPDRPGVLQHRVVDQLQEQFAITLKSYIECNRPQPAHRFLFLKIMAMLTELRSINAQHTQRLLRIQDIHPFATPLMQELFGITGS
# Starred values were filed as active, the others as inactive; x = no result given. Most compounds without a hit are left out; they make up all but 3.9% or so of the library.
SMILES,SR-BI HDL uptake,SR-BI uptake up,ABCB6 inh MLPCN,AHR act,GAA850 FXN act,HIF act,AHR act cf,PXR counter
CCN(C(=O)CSc1nc2n[nH]c(C)c2c(=N)n1-c1ccc(Cl)c(C)c1)c1cccc(C)c1,8.6,-8.6,99.0,24.3,-3.8,-0.4,x,x
COc1ccc(NS(=O)(=O)c2ccc(C)c(C(=O)O)c2)cc1,-17.0,17.0,102.0,-0.8,3.5,0.2,x,x
Cc1cc(NC(=O)CCC(=O)N(CC2CCCO2)C(C(=O)NC2CCCC2)c2cccnc2)no1 (centres undefined),-13.7,13.7,103.0,2.5,0.8,0.1,x,x
COC(=O)c1[nH]c2ccccc2c1NC(=O)Oc1ccccc1,-0.8,0.8,105.0,95.4*,0.8,0.5,48.2*,19.1*
CCSc1ncc(/C=N/Nc2ccccc2)n1C,30.1,-30.1,104.0,88.7*,5.2,1.1,145.3*,49.1*
COc1ccc2c(=O)c(C(=O)NCCc3ccccc3)c[nH]c2c1,18.7,-18.7,96.0,35.3,4.2,4.4,x,x
C/C(=N\NC(=O)c1ccccc1-n1cccc1)C1CC1,-6.7,6.7,99.0,98.3*,1.4,-0.1,4.0,8.7
CCOc1ccc(N2C(=O)CC(N(C)Cc3ccccc3)C2=O)cc1 (centres undefined),-12.4,12.5,84.0,-0.7,0.9,-0.4,x,x
NS(=O)(=O)c1ccc(NC(=S)Nc2ccc(S(=O)(=O)N3CCCC3)cc2)cc1,7.3,-7.3,100.0,-2.8,2.2,-0.1,x,x
CCCN(CCC)CCNC(=O)c1cc2c(=O)n(C)c3ccccc3c2n1C,40.5,-40.5,103.0,98.0*,2.3,-0.2,91.0*,42.1*
O=C(CC1Nc2ccccc2NC1=O)Nc1ccc2c(c1)OCO2 (centres undefined),3.2,-3.2,97.0,152.7*,2.7,1.1,136.5*,24.5*
COCCCNC(=O)/C(C#N)=C/c1cccc(NC(=O)c2ccccc2Cl)c1,9.8,-9.8,101.0,12.0,0.1,1.0,x,x
CC(=O)Nc1cccc(-c2nc3ccccc3s2)c1,36.1,-36.2,95.0,124.3*,6.5,5.7,99.4*,20.1*
Cc1nnc(Nc2ccc3c(c2)OCO3)c2ccccc12,x,x,114.0,84.5*,0.1,2.0,105.2*,160.5*
Cc1ccc(NCC(=O)N/N=C/c2c[nH]c3ccccc23)cc1,-0.7,0.7,97.0,157.7*,2.0,0.0,111.0*,19.0*
O=C(CSc1nc(N2CCCCC2)nc(N2CCCCC2)n1)N1CCN(c2ccccc2)CC1,x,x,100.0,x,2.9,-0.4,x,x
O=C(NCC1CCCN1S(=O)(=O)c1ccccc1)c1cccc(Cl)c1 (centres undefined),-0.7,0.7,98.0,9.0,-1.1,-2.8,x,x
Cc1c(C(=O)Nc2nccs2)oc2ccc(Br)cc12,18.2,-18.2,90.0,86.5*,7.2,x,132.2*,21.8*
CC(C)CC(=O)Nc1ccc(C(=O)Cn2nc(C(=O)O)c3ccccc3c2=O)cc1,15.9,-16.0,103.0,0.8,6.8,-0.1,x,x
CCc1nc2sc3ccccc3c(=O)c2c(=O)n1Cc1ccco1,-13.3,13.3,134.0,21.3,3.0,1.9,x,x
CCn1c(Oc2ccc(F)cc2)nc2c1c(=O)n(C)c(=O)n2C,1.0,-1.0,92.0,5.6,-2.8,1.3,x,x
COc1ccc(C2=NCCn3nc4cc(C(F)(F)F)ccc4c32)cc1,39.4,-39.4,100.0,79.8*,1.6,-1.7,69.2*,41.6*
Cc1ccc2c(C)c(C(=O)N3CCN(c4cnccn4)CC3)oc2c1C,-3.4,3.4,97.0,92.3*,1.6,0.6,114.1*,25.3*
